Assay results taken from ChEMBL document CHEMBL3585321, “Synthesis and antimicrobial activity of chloramphenicol-polyamine conjugates” (Bioorg Med Chem, 2015).
Activity calls are given as the source filed them. No cut-off for these calls is given here.

How the values were obtained:
Staphylococcus aureus [1] = test: Antibacterial activity against methicillin-resistant Staphylococcus aureus GRE2272 assessed as inhibition of bacterial growth; format: functional, organism-based
Staphylococcus aureus [2] = test: Antibacterial activity against methicillin-resistant Staphylococcus aureus GRE2372 assessed as inhibition of bacterial growth; format: functional, organism-based
Staphylococcus aureus [3] = test: Antibacterial activity against methicillin-resistant Staphylococcus aureus GRE2691 assessed as inhibition of bacterial growth; format: functional, organism-based
Escherichia coli [4] = test: Antibacterial activity against wild type Escherichia coli K-12 assessed as inhibition of bacterial growth; format: functional, organism-based
Escherichia coli [5] = test: Antibacterial activity against Escherichia coli BL21(DE3) expressing delta-tolC gene assessed as inhibition of bacterial growth; format: functional, organism-based
Outline: (§1)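 IC50 from bacterial cultures grown in LB medium without drug or with drug across a range of concentrations, reported in μM. Three independent experiments, each with two replicates, given as mean±SD.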

Escherichia coli [6] = test: Antibacterial activity against Escherichia coli Rosetta(DE3) containing rare tRNA genes and chloramphenicol resistant gene in pLysS plasmid assessed as inhibition of bacterial growth; format: functional, organism-based; outline: as §1
Staphylococcus aureus [7] = test: Antibacterial activity against wild type Staphylococcus aureus assessed as inhibition of bacterial growth at antibacterial IC50 level in presence of 10 times IC50 levels of putrescine; format: functional, organism-based
Outline: (§2)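 Cells started at A560 0.020 in M9 medium with drug at its own growth IC50, alone or with putrescine, spermidine or spermine at 10×IC50. Cultures run until the drug-free control reached A560 0.800. Growth given as percent of control optical density. At least three experiments, two replicates each, mean±SD, p<0.05.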

Staphylococcus aureus [8] = test: Antibacterial activity against wild type Staphylococcus aureus assessed as inhibition of bacterial growth at antibacterial IC50 level in presence of 10 times IC50 levels of spermine; format: functional, organism-based; outline: as §2
Staphylococcus aureus [9] = test: Antibacterial activity against wild type Staphylococcus aureus assessed as inhibition of bacterial growth at antibacterial IC50 level in presence of 10 times IC50 levels of spermidine; format: functional, organism-based; outline: as §2
Escherichia coli [10] = test: Antibacterial activity against wild type Escherichia coli K-12 assessed as inhibition of bacterial growth at antibacterial IC50 level in presence of 10 times IC50 levels of putrescine; format: functional, organism-based; outline: as §2
Escherichia coli [11] = test: Antibacterial activity against wild type Escherichia coli K-12 assessed as inhibition of bacterial growth at antibacterial IC50 level in presence of 10 times IC50 levels of spermine; format: functional, organism-based; outline: as §2
Escherichia coli [12] = test: Antibacterial activity against wild type Escherichia coli K-12 assessed as inhibition of bacterial growth at antibacterial IC50 level in presence of 10 times IC50 levels of spermidine; format: functional, organism-based; outline: as §2
Escherichia coli [13] = test: Activity of Escherichia coli chloramphenicol acetyltransferase assessed as coenzyme A formation using acetyl coenzyme A at 0.154 mM
Escherichia coli [14] = test: Ratio of Vmax to Km for Escherichia coli chloramphenicol acetyltransferase assessed as coenzyme A formation using acetyl coenzyme A at 0.154 mM
[15] = Inhibition of Escherichia coli K-12 70S ribosome poly(U)-programmed ribosome (complex C) bearing tRNAPhe at E-site and Ac[3H]Phe-tRNA at P-site assessed as reduction in peptide bond formation using puromycin(S) substrate
Staphylococcus aureus [16] = test: Antibacterial activity against wild type Staphylococcus aureus assessed as inhibition of bacterial growth; format: functional, organism-based

CN(C)[C@@H]1C(O)=C(C(N)=O)C(=O)[C@@]2(O)C(O)=C3C(=O)c4c(O)cccc4[C@@](C)(O)[C@H]3C[C@@H]12
growth inhibition (GI) (Staphylococcus aureus [1]): inactive
growth inhibition (GI) (Staphylococcus aureus [2]): Active
growth inhibition (GI) (Staphylococcus aureus [3]): inactive

NCCCCNC(=O)CCC(=O)N[C@H](CO)[C@H](O)c1ccc([N+](=O)[O-])cc1
IC50 (Staphylococcus aureus [1]): > 200 µM
IC50 (Staphylococcus aureus [2]): > 200 µM
IC50 (Staphylococcus aureus [3]): > 200 µM
IC50 (Escherichia coli [4]): > 200 µM
IC50 (Escherichia coli [5]): > 200 µM
IC50 (Escherichia coli [6]): > 200 µM

NCCCN(CCCCN(Cc1ccccc1)Cc1ccccc1)C(=O)CCC(=O)N[C@H](CO)[C@H](O)c1ccc([N+](=O)[O-])cc1
growth inhibition (GI) (Staphylococcus aureus [7]): inactive
growth inhibition (GI) (Staphylococcus aureus [8]): inactive
growth inhibition (GI) (Staphylococcus aureus [9]): inactive
growth inhibition (GI) (Escherichia coli [10]): inactive
growth inhibition (GI) (Escherichia coli [11]): inactive
growth inhibition (GI) (Escherichia coli [12]): inactive
Km (Escherichia coli [13]): 37.7 µM
Vmax (Escherichia coli [13]): 1.54 µM/min
Vmax/Km (Escherichia coli [14]): 0.041 min⁻¹

NCCCNCCCCNCCCNC(=O)CCC(=O)N[C@H](CO)[C@H](O)c1ccc([N+](=O)[O-])cc1
Ki [15]: 0.75 µM

O=C(CCNC(=O)c1nc[nH]n1)N[C@H](CO)[C@H](O)c1ccc([N+](=O)[O-])cc1
IC50 (Staphylococcus aureus [1]): > 100 µM
IC50 (Staphylococcus aureus [2]): > 100 µM
IC50 (Staphylococcus aureus [3]): > 100 µM
IC50 (Staphylococcus aureus [16]): 66 µM
IC50 (Escherichia coli [4]): > 200 µM
IC50 (Escherichia coli [5]): > 200 µM
IC50 (Escherichia coli [6]): > 200 µM
Ki [15]: 4 µM

CO[C@H]1/C=C/O[C@@]2(C)Oc3c(C)c(O)c4c(O)c(c(/C=N/N5CCN(C)CC5)c(O)c4c3C2=O)NC(=O)/C(C)=C\C=C\[C@H](C)[C@H](O)[C@@H](C)[C@@H](O)[C@@H](C)[C@H](OC(C)=O)[C@@H]1C
growth inhibition (GI) (Staphylococcus aureus [1]): Active
growth inhibition (GI) (Staphylococcus aureus [2]): inactive
growth inhibition (GI) (Staphylococcus aureus [3]): Active

NC[C@H]1O[C@H](O[C@H]2[C@H](O)[C@@H](O[C@H]3O[C@H](CO)[C@@H](O)[C@H](N)[C@H]3O)[C@H](N)C[C@@H]2N)[C@H](O)[C@@H](O)[C@@H]1O
growth inhibition (GI) (Staphylococcus aureus [1]): inactive
growth inhibition (GI) (Staphylococcus aureus [2]): inactive
growth inhibition (GI) (Staphylococcus aureus [3]): inactive

CO[C@@]1(NC(=O)Cc2cccs2)C(=O)N2C(C(=O)O)=C(COC(N)=O)CS[C@@H]21
growth inhibition (GI) (Staphylococcus aureus [1]): inactive
growth inhibition (GI) (Staphylococcus aureus [2]): inactive
growth inhibition (GI) (Staphylococcus aureus [3]): inactive

CC[C@H]1OC(=O)[C@H](C)[C@@H](O[C@H]2C[C@@](C)(OC)[C@@H](O)[C@H](C)O2)[C@H](C)[C@@H](O[C@@H]2O[C@H](C)C[C@H](N(C)C)[C@H]2O)[C@](C)(O)C[C@@H](C)C(=O)[C@H](C)[C@@H](O)[C@]1(C)O
growth inhibition (GI) (Staphylococcus aureus [1]): inactive
growth inhibition (GI) (Staphylococcus aureus [2]): inactive
growth inhibition (GI) (Staphylococcus aureus [3]): inactive

CC(=O)N[C@@H]1[C@H](Oc2c3cc4cc2Oc2ccc(cc2Cl)[C@@H](O[C@@H]2O[C@@H](CO)[C@@H](O)[C@H](O)[C@@H]2NC(C)=O)[C@@H]2NC(=O)[C@H](NC(=O)[C@@H]4NC(=O)[C@H]4NC(=O)[C@@H](Cc5ccc(c(Cl)c5)O3)NC(=O)[C@H](N)c3ccc(O)c(c3)Oc3cc(O)cc4c3)c3ccc(O)c(c3)-c3c(O[C@H]4O[C@H](CO)[C@@H](O)[C@@H](O)[C@@H]4O)cc(O)cc3[C@@H](C(=O)O)NC2=O)O[C@@H](CO)[C@@H](O)[C@@H]1O
growth inhibition (GI) (Staphylococcus aureus [1]): Active
growth inhibition (GI) (Staphylococcus aureus [2]): Active
growth inhibition (GI) (Staphylococcus aureus [3]): Active

NCCCCNC(=O)c1ccccc1C(=O)N[C@H](CO)[C@H](O)c1ccc([N+](=O)[O-])cc1
Ki [15]: 8.45 µM

NCCCCN(CCCN)C(=O)CCC(=O)N[C@H](CO)[C@H](O)c1ccc([N+](=O)[O-])cc1
IC50 (Staphylococcus aureus [1]): > 100 µM
IC50 (Staphylococcus aureus [2]): > 100 µM
IC50 (Staphylococcus aureus [3]): > 200 µM
IC50 (Staphylococcus aureus [16]): 12.7 µM
IC50 (Escherichia coli [4]): > 150 µM
IC50 (Escherichia coli [5]): > 100 µM
IC50 (Escherichia coli [6]): > 100 µM

O=C(N[C@H](CO)[C@H](O)c1ccc([N+](=O)[O-])cc1)c1nc[nH]n1
IC50 (Staphylococcus aureus [1]): > 100 µM
IC50 (Staphylococcus aureus [2]): > 100 µM
IC50 (Staphylococcus aureus [3]): > 100 µM
IC50 (Staphylococcus aureus [16]): > 100 µM
IC50 (Escherichia coli [4]): > 300 µM
IC50 (Escherichia coli [5]): > 300 µM
IC50 (Escherichia coli [6]): > 300 µM
Ki [15]: 1 µM

NCCCCNCCCCNCCCNC(=O)[C@@H](NC(=O)C(Cl)Cl)[C@H](O)c1ccc([N+](=O)[O-])cc1
Ki [15]: 5 µM
